Assay results reported in ChEMBL document CHEMBL1759935, “Pharmacokinetic optimisation of novel indole-2-carboxamide cannabinoid CB1 antagonists” (Bioorg Med Chem Lett, 2011).

Experiments:
[1] = Intrinsic clearance in human liver microsomes in presence of NADPH; format: ADME, Microsome
In short: (§1)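 Pooled human microsomes (gut or liver) at 0.5 mg protein/mL with 1 mM NADPH, pH 7.4 (P450 pathway). Compound loss followed by LC–MS/MS in duplicate time-course incubations; intrinsic clearance given per mg protein.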

[2] = Intrinsic clearance in human liver microsomes in presence of UGT; format: ADME, Microsome
In short: (§2)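 UGT pathway: human gut or liver microsomes at 0.5 mg protein/mL with 2 mM UDPGA, alamethicin and 1 mM MgCl2, pH 7.1. Compound depletion measured by LC–MS/MS in duplicate time-course incubations; intrinsic clearance expressed per mg protein.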

Cannabinoid receptor 1 [3] = target: T1, Cannabinoid receptor 1 (Homo sapiens, UniProt P21554); experiment: Antagonist activity against human CB1 receptor; format: functional
T1 sequence (P21554 whole entry): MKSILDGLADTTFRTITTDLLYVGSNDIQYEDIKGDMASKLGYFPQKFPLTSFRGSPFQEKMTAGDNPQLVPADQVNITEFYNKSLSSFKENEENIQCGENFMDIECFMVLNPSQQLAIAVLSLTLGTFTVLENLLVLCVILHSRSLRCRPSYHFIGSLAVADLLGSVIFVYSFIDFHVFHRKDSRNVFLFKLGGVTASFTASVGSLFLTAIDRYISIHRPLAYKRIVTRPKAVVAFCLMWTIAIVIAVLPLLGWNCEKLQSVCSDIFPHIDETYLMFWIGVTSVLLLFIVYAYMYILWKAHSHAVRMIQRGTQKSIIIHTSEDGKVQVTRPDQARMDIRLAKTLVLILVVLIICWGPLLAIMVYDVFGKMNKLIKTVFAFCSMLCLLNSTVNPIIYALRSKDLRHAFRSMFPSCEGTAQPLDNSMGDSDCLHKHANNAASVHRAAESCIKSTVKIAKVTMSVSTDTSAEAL

[4] = Intrinsic clearance in human gut microsomes in presence of UGT; format: ADME, Microsome; in short: as §2
[5] = Intrinsic clearance in human gut microsomes in presence of NADPH; format: ADME, Microsome; in short: as §1
Cannabinoid receptor 1 [6] = target: T1, Cannabinoid receptor 1; experiment: biochemical; format: cell-based, CHO
Mus musculus [7] = experiment: Inhibition of WIN55212-2-induced hypothermia in po dosed mouse assessed as change in rectal temperature administered 15 mins before WIN55212-2 challenge measured after 75 mins; format: functional; details: read-out: ID50 (the source's name)
In short: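 Antagonist or vehicle (5% mulgofen in saline, 10 mL/kg) given orally 75 min before rectal temperature reading. WIN 55,212-2 mesylate (10 mL/kg) given sc 60 min before the reading, at its time of maximal hypothermia. Metal probe with vaseline inserted about 1.5 cm; highest temperature stable for 10 s recorded. ID50 reported with confidence interval.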

Cannabinoid receptor 2 = Cannabinoid receptor 2 (Homo sapiens, UniProt P34972); experiment: Displacement of [3H]CP55940 from human recombinant CB2 receptor expressed in Sf9 cells
Chain of Cannabinoid receptor 2 (P34972 whole entry): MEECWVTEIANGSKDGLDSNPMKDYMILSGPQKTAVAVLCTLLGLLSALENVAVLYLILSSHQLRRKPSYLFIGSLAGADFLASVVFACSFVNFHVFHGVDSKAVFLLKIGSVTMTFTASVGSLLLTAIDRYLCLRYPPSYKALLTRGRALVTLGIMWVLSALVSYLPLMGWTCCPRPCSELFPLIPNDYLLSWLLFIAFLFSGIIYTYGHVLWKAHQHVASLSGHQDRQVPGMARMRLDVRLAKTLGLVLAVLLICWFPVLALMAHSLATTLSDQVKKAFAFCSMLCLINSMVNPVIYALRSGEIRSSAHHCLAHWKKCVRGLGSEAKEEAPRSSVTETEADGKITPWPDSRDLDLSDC
In short: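 Competition binding against [3H]CP55,940 on membranes from Sf9 cells expressing recombinant human CB2 receptor; run at least in duplicate.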

[8] = Intrinsic clearance in dog liver microsomes in presence of NADPH; format: ADME, Canis lupus familiaris, Microsome
In short: (§3)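 P450 pathway: compound depletion in duplicate time-course incubations of microsomes at 0.5 mg protein/mL with 1 mM NADPH, pH 7.4. Liver microsomes prepared in-house; small intestinal microsomes purchased. Loss measured by LC–MS/MS; CL_int expressed per mg microsomal protein.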

[9] = Intrinsic clearance in rat gut microsomes in presence of UGT; format: ADME, Microsome
In short: (§4)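 UGT pathway: compound loss in duplicate time-course incubations of liver (prepared in-house) or small intestinal microsomes at 0.5 mg protein/mL, with 2 mM UDPGA, alamethicin and 1 mM MgCl₂ at pH 7.1. Detection by LC–MS/MS; CL_int expressed per mg microsomal protein.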

Rattus norvegicus = organism: Rattus norvegicus; experiment: Clearance in rat; format: ADME, organism-based; details: in vivo
[10] = Intrinsic clearance in mouse gut microsomes in presence of NADPH; format: ADME, Microsome; in short: as §3
[11] = Intrinsic clearance in rat liver microsomes in presence of NADPH; format: ADME, Microsome; in short: as §3
[12] = Intrinsic clearance in dog gut microsomes in presence of NADPH; format: ADME, Canis lupus familiaris, Microsome; in short: as §3
[13] = Bioavailability in dog; format: ADME, organism-based, Canis lupus familiaris; details: in vivo
[14] = Intrinsic clearance in mouse liver microsomes in presence of UGT; format: ADME, Microsome; in short: as §4
[15] = Intrinsic clearance in mouse liver microsomes in presence of NADPH; format: ADME, Microsome; in short: as §3
Canis familiaris = organism: Canis familiaris; experiment: Clearance in dog; format: ADME, organism-based, Canis lupus familiaris; details: in vivo
[16] = Intrinsic clearance in rat gut microsomes in presence of NADPH; format: ADME, Microsome; in short: as §3
[17] = Intrinsic clearance in dog liver microsomes in presence of UGT; format: ADME, Canis lupus familiaris, Microsome; in short: as §4
Mus musculus [18] = organism: Mus musculus; experiment: Clearance in mouse; format: ADME, organism-based; details: in vivo
[19] = Bioavailability in rat; format: ADME, organism-based; details: in vivo
[20] = Intrinsic clearance in dog gut microsomes in presence of UGT; format: ADME, Canis lupus familiaris, Microsome; in short: as §4
[21] = Intrinsic clearance in mouse gut microsomes in presence of UGT; format: ADME, Microsome; in short: as §4
[22] = Bioavailability in mouse; format: ADME, organism-based; details: in vivo
[23] = Intrinsic clearance in rat liver microsomes in presence of UGT; format: ADME, Microsome; in short: as §4

## CC(O)C1(CNC(=O)c2cc3cc(C#N)ccc3n2Cc2cccc(OC(F)(F)F)c2)CCCC1 (centres undefined)
[1]
  microsomal CLint: 505 µL/min/mg
[2]
  microsomal CLint: 9 µL/min/mg
Cannabinoid receptor 1 [3]
  IC50: 5.13 nM
[4]
  microsomal CLint: < 6 µL/min/mg
[5]
  microsomal CLint: 99 µL/min/mg

## CC(C)(CO)CNC(=O)c1cc2cc(C#N)ccc2n1Cc1cccc(OC(F)(F)F)c1
Cannabinoid receptor 1 [6]
  Ki: 0.794 nM
[1]
  microsomal CLint: 62 µL/min/mg
[2]
  microsomal CLint: 20 µL/min/mg
Mus musculus [7]
  ED50: 3.42 µmol/kg
Cannabinoid receptor 1 [3]
  IC50: 1.82 nM
[4]
  microsomal CLint: 136 µL/min/mg
[5]
  microsomal CLint: < 6 µL/min/mg
Cannabinoid receptor 2
  Ki: > 10000 nM

## COc1ccc(OC(F)(F)F)cc1Cn1c(C(=O)NCC(C)(C)CO)cc2cc(C#N)ccc21
[8]
  microsomal CLint: < 6 µL/min/mg
Cannabinoid receptor 1 [6]
  Ki: 0.398 nM
[9]
  microsomal CLint: < 6 µL/min/mg
Rattus norvegicus
  clearance: 104 mL/min/kg
[10]
  microsomal CLint: < 6 µL/min/mg
[1]
  microsomal CLint: 69 µL/min/mg
[11]
  microsomal CLint: 69 µL/min/mg
[2]
  microsomal CLint: 31 µL/min/mg
[12]
  microsomal CLint: < 6 µL/min/mg
[13]
  bioavailability: 67%
Mus musculus [7]
  ED50: 0.88 µmol/kg
[14]
  microsomal CLint: < 6 µL/min/mg
[15]
  microsomal CLint: 45 µL/min/mg
Cannabinoid receptor 1 [3]
  IC50: 1.17 nM
Canis familiaris
  clearance: 7 mL/min/kg
[4]
  microsomal CLint: 68 µL/min/mg
[16]
  microsomal CLint: < 6 µL/min/mg
[17]
  microsomal CLint: 7 µL/min/mg
[5]
  microsomal CLint: < 6 µL/min/mg
Mus musculus [18]
  clearance: 17 mL/min/kg
[19]
  bioavailability: 8%
[20]
  microsomal CLint: < 6 µL/min/mg
[21]
  microsomal CLint: < 6 µL/min/mg
[22]
  bioavailability: 30%
[23]
  microsomal CLint: 191 µL/min/mg
Cannabinoid receptor 2
  Ki: > 10000 nM

## CCOc1ccc(OC(F)(F)F)cc1Cn1c(C(=O)NCC(C)(C)CO)cc2cc(C#N)ccc21
[1]
  microsomal CLint: 103 µL/min/mg
[2]
  microsomal CLint: 20 µL/min/mg
Cannabinoid receptor 1 [3]
  IC50: 8.32 nM
[4]
  microsomal CLint: 103 µL/min/mg
[5]
  microsomal CLint: < 6 µL/min/mg

## CC(C)(CO)CNC(=O)c1cc2cc(C#N)ccc2n1Cc1cc(Cl)cc(Cl)c1
[1]
  microsomal CLint: 103 µL/min/mg
[2]
  microsomal CLint: 22 µL/min/mg
Cannabinoid receptor 1 [3]
  IC50: 5.37 nM
[4]
  microsomal CLint: 98 µL/min/mg
[5]
  microsomal CLint: < 6 µL/min/mg

## COc1ccc(Cl)cc1Cn1c(C(=O)NCC(C)(C)CO)cc2cc(C#N)ccc21
[1]
  microsomal CLint: 83 µL/min/mg
[2]
  microsomal CLint: 10 µL/min/mg
Cannabinoid receptor 1 [3]
  IC50: 2 nM
[4]
  microsomal CLint: 63 µL/min/mg
[5]
  microsomal CLint: < 6 µL/min/mg

## COc1ccc(Br)cc1Cn1c(C(=O)NCC(C)(C)CO)cc2cc(C#N)ccc21
[1]
  microsomal CLint: 104 µL/min/mg
[2]
  microsomal CLint: 23 µL/min/mg
Cannabinoid receptor 1 [3]
  IC50: 0.776 nM
[4]
  microsomal CLint: 94 µL/min/mg
[5]
  microsomal CLint: < 6 µL/min/mg

## COc1ccc(C)cc1Cn1c(C(=O)NCC(C)(C)CO)cc2cc(C#N)ccc21
[1]
  microsomal CLint: 191 µL/min/mg
[2]
  microsomal CLint: 23 µL/min/mg
Cannabinoid receptor 1 [3]
  IC50: 0.759 nM
[4]
  microsomal CLint: 64 µL/min/mg
[5]
  microsomal CLint: < 6 µL/min/mg

## Cc1ccc(C(F)(F)F)cc1Cn1c(C(=O)NCC(C)(C)CO)cc2cc(C#N)ccc21
[1]
  microsomal CLint: 180 µL/min/mg
[2]
  microsomal CLint: 16 µL/min/mg
Cannabinoid receptor 1 [3]
  IC50: 0.513 nM
[4]
  microsomal CLint: 102 µL/min/mg
[5]
  microsomal CLint: < 6 µL/min/mg

## Cc1ccc(Cl)cc1Cn1c(C(=O)NCC(C)(C)CO)cc2cc(C#N)ccc21
[1]
  microsomal CLint: 119 µL/min/mg
[2]
  microsomal CLint: 23 µL/min/mg
Cannabinoid receptor 1 [3]
  IC50: 0.575 nM
[4]
  microsomal CLint: 124 µL/min/mg
[5]
  microsomal CLint: < 6 µL/min/mg

## Cc1ccc(C)c(Cn2c(C(=O)NCC(C)(C)CO)cc3cc(C#N)ccc32)c1
[1]
  microsomal CLint: 257 µL/min/mg
[2]
  microsomal CLint: 29 µL/min/mg
Cannabinoid receptor 1 [3]
  IC50: 0.631 nM
[4]
  microsomal CLint: 124 µL/min/mg
[5]
  microsomal CLint: < 6 µL/min/mg

## CCCOc1cccc(Cn2c(C(=O)NCC(C)(C)CO)cc3cc(C#N)ccc32)c1
[1]
  microsomal CLint: 156 µL/min/mg
[2]
  microsomal CLint: 10 µL/min/mg
Cannabinoid receptor 1 [3]
  IC50: 1.55 nM
[4]
  microsomal CLint: 45 µL/min/mg
[5]
  microsomal CLint: 13 µL/min/mg

## COc1ccc(OC(F)(F)F)cc1Cn1c(C(=O)NCC2(CO)CC2)cc2cc(C#N)ccc21
[1]
  microsomal CLint: 139 µL/min/mg
[2]
  microsomal CLint: 18 µL/min/mg
Cannabinoid receptor 1 [3]
  IC50: 5.13 nM
[4]
  microsomal CLint: 51 µL/min/mg
[5]
  microsomal CLint: < 6 µL/min/mg

## COc1ccc(C(F)(F)F)cc1Cn1c(C(=O)NCC2(CO)CC2)cc2cc(C#N)ccc21
[1]
  microsomal CLint: 155 µL/min/mg
[2]
  microsomal CLint: 7 µL/min/mg
Cannabinoid receptor 1 [3]
  IC50: 1.32 nM
[4]
  microsomal CLint: 49 µL/min/mg
[5]
  microsomal CLint: < 6 µL/min/mg
